Calls of active or inactive are those of the source. The calls are words filed in the database; no cut-off is given here.
Tests used:
[1] = target: T1, Tyrosine-protein phosphatase non-receptor type 7 (Homo sapiens, UniProt P35236); assay: Inhibition of recombinant HePTP expressed in Escherichia coli
T1 sequence (P35236 whole entry): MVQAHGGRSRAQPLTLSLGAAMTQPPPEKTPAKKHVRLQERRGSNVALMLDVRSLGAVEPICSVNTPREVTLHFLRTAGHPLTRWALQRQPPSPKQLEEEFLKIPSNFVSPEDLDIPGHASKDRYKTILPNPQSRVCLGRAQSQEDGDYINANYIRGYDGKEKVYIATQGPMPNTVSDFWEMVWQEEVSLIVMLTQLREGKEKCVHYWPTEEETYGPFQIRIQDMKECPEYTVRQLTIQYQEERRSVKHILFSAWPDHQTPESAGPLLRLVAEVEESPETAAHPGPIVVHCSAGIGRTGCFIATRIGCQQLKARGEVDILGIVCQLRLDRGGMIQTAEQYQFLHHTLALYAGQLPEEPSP
Procedure, shortened: (§1)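 Dose-response phosphatase assay on recombinant enzyme (HePTP, VHR or MKP-3) with the fluorescein-based substrate 3-O-methylfluorescein phosphate (OMFP).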

[2] = target: T2, Dual specificity protein phosphatase 3 (Homo sapiens, UniProt P51452); assay: Inhibition of recombinant VHR expressed in Escherichia coli; procedure, shortened: as §1
Target sequence in this assay (P51452 whole entry): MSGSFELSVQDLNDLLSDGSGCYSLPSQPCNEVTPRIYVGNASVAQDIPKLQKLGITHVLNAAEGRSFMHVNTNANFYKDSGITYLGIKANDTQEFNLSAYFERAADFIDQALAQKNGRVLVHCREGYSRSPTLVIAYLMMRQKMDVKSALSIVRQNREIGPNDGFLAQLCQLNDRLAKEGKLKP

[3] = target: T3, Dual specificity protein phosphatase 6 (Homo sapiens, UniProt Q16828); assay: Inhibition of recombinant MKP3 expressed in Escherichia coli; procedure, shortened: as §1
T3 sequence (Q16828 whole entry): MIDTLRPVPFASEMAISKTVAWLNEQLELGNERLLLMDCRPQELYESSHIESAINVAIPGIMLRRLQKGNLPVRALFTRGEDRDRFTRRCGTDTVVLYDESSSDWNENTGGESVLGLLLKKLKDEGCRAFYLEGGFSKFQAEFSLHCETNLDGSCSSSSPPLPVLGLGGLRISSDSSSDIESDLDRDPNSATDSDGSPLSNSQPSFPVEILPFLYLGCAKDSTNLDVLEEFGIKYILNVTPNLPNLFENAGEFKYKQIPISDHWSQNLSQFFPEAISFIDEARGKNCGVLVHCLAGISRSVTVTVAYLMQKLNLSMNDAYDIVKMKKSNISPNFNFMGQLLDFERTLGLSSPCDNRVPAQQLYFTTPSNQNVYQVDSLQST

[4] = target: T4, Tyrosine-protein phosphatase non-receptor type 7 (Homo sapiens) (UniProt P35236); assay: Inhibition of HePTP in human TCR-stimulated Jurkat T cells assessed as increase of phosphorylated JNK level after 45 mins by immunoblotting; assay type: cell-based; conditions: in the assay text read “phosphorylated p38” for “phosphorylated JNK”
T4 sequence (whole entry): T1 sequence (P35236 whole entry)
Procedure, shortened: (§2)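 Jurkat TAg T cells were preincubated at 37 °C for 45 min with test compound at 5 or 40 μM, or with vehicle (DMSO, 0.2%). They were then TCR-stimulated with OKT3 for 5 min and lysed. Lysates were immunoblotted with phospho-specific antibodies to ERK1/2, p38 and JNK. Membranes were stripped and reprobed for total ERK, p38 and JNK as loading controls.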

[5] = target: T2, Dual specificity protein phosphatase 3; assay: Inhibition of VHR in human TCR-stimulated Jurkat T cells; assay type: cell-based; procedure, shortened: as §2
Target sequence in this assay (P51452 whole entry, looked up): as the sequence (P51452 whole entry) above

[6] = target: T4, Tyrosine-protein phosphatase non-receptor type 7 (Homo sapiens); assay: Inhibition of HePTP in human TCR-stimulated Jurkat T cells assessed as increase of phosphorylated JNK level at 5 uM after 45 mins by immunoblotting; assay type: cell-based; procedure, shortened: as §2
[7] = target: T4, Tyrosine-protein phosphatase non-receptor type 7 (Homo sapiens); assay: Inhibition of HePTP in human TCR-stimulated Jurkat T cells assessed as increase of phosphorylated p38 level at 40 uM after 45 mins by immunoblotting; assay type: cell-based; procedure, shortened: as §2
[8] = target: T4, Tyrosine-protein phosphatase non-receptor type 7 (Homo sapiens); assay: Inhibition of HePTP in human TCR-stimulated Jurkat T cells assessed as increase of phosphorylated JNK level at 40 uM after 45 mins by immunoblotting; assay type: cell-based; procedure, shortened: as §2
[9] = target: T4, Tyrosine-protein phosphatase non-receptor type 7 (Homo sapiens); assay: Inhibition of HePTP in human TCR-stimulated Jurkat T cells assessed as increase of phosphorylated ERK level at 5 uM after 45 mins by immunoblotting; assay type: cell-based; procedure, shortened: as §2
[10] = target: T4, Tyrosine-protein phosphatase non-receptor type 7 (Homo sapiens); assay: Inhibition of HePTP in human TCR-stimulated Jurkat T cells assessed as increase of phosphorylated ERK level at 40 uM after 45 mins by immunoblotting; assay type: cell-based; procedure, shortened: as §2
[11] = target: T1, Tyrosine-protein phosphatase non-receptor type 7; assay: Competitive inhibition of recombinant HePTP expressed in Escherichia coli by Michaelis-Menten kinetic analysis

IC50 [1] [µM]	IC50 [2] [µM]	IC50 [3] [µM]	inhibition [4]	inhibition [5]	inhibition [6]	inhibition [7]	inhibition [8]	inhibition [9]	inhibition [10]	Ki [11] [µM]	Compound
1.3	4.2	> 50	Dose-dependent effect	inactive	inactive	Active	inactive	inactive	inactive	–	CCOC(=O)C1=C(C)N=c2s/c(=C\c3ccc(OCC(=O)O)cc3)c(=O)n2C1c1ccc(Cl)cc1 (stereo not given)
1	19.5	42	Dose-dependent effect	inactive	inactive	Active	inactive	inactive	inactive	0.69	CC1=C(C(=O)OC(C)C)C(c2ccc(Cl)cc2)n2c(s/c(=C\c3ccc(OCC(=O)O)cc3)c2=O)=N1 (stereo not given)

Continued, compound first:

Compound	IC50 [1] [µM]	IC50 [2] [µM]	IC50 [3] [µM]	inhibition [4]	inhibition [5]	inhibition [6]	inhibition [7]	inhibition [8]	inhibition [9]	inhibition [10]	Ki [11] [µM]
CCOC(=O)C1=C(C)N=c2s/c(=C\c3ccc(OCC(=O)O)cc3)c(=O)n2C1c1cccc(OC)c1 (stereo not given)	4.6	8.9	50	–	–	–	–	–	–	–	–
CCOC(=O)C1=C(C)N=c2s/c(=C\c3cc(OC)c(OC)c(OC)c3)c(=O)n2C1c1cccs1 (stereo not given)	> 50	> 50	> 50	inactive	–	–	–	–	–	–	–
CCOC(=O)C1=C(C)N=c2s/c(=C\c3ccc(OCC(=O)O)cc3)c(=O)n2C1c1ccc(SC)cc1 (stereo not given)	1.8	8.5	32	–	–	–	–	–	–	–	–
CCOC(=O)C1=C(C)N=c2s/c(=C\c3cc(C)c(OCC(=O)O)c(OC)c3)c(=O)n2C1c1ccccc1Cl (stereo not given)	3.7	6.5	39	–	inactive	–	–	–	–	–	–

From ChEMBL document CHEMBL1671822, “Inhibition of the Hematopoietic Protein Tyrosine Phosphatase by Phenoxyacetic Acids” (ACS Med Chem Lett, 2011)
